In ChEMBL document CHEMBL1152290, “Bis-pyranobenzoquinones as a new family of reversal agents of the multidrug resistance phenotype mediated by P-glycoprotein in mammalian cells and the protozoan parasite Leishmania” (J Med Chem, 2008):
Active and inactive are the calls of the source. The rule behind the calls is not given here.

Key:
[1] = target: T1, Broad substrate specificity ATP-binding cassette transporter ABCG2 (Homo sapiens, UniProt Q9UNQ0); experiment: Inhibition of BCRP expressed in HEK293 cells assessed as mitoxantrone accumulation at 10 uM by spectrofluorimetry; type: cell-based; details: hek293, 10 µM
T1 sequence (Q9UNQ0 whole entry): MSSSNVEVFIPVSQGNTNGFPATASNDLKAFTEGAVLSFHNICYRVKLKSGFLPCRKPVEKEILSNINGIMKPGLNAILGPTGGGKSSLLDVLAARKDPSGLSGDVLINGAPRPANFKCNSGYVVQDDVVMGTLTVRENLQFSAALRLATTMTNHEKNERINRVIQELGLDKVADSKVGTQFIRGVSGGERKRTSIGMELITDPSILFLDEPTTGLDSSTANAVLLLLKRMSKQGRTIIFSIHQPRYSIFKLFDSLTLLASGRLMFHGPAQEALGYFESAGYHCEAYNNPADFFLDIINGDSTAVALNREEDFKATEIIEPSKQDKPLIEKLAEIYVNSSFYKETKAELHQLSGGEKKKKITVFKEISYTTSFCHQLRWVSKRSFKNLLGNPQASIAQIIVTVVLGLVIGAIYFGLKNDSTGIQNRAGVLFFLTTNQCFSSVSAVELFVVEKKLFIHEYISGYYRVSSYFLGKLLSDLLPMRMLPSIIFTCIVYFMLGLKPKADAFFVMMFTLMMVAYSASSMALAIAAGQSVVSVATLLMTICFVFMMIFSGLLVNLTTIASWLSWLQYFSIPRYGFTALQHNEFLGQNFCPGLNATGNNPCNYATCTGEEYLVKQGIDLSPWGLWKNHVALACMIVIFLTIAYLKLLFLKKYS
In short: (§1)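 Transfected cell monolayers were incubated 2 h at 37 °C with or without 10 µM compound in DMEM plus 10% HIFBS. Substrates were 5 µM mitoxantrone for HEK293-BCRP (R482) or 2 µM calcein-AM for 2008-MRP1. Cells were washed twice, lysed overnight at 4 °C in the dark in 20 mM Tris-HCl pH 7.4 with 0.2% SDS, and lysate fluorescence was read on a microplate spectrofluorometer.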

[2] = target: Multidrug resistance-associated protein 1 (Homo sapiens, UniProt P33527); experiment: Inhibition of MRP1 expressed in human 2008 cells assessed as calcein-AM accumulation at 10 uM by spectrofluorimetry; type: cell-based; details: human, 2008, 10 µM; in short: as §1
NIH3T3 [3] = experiment: Intrinsic cytotoxicity against mouse NIH/3T3 cells overexpressing MDR1 at 10 uM after 72 hrs by MTT assay; type: functional; details: NIH3T3, 72 h
In short: (§2)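 Wild-type or MDR1 NIH-3T3 cells were plated at 3.5×10^3 per well and allowed to attach for 24 h at 37 °C under 5% CO2. Compound was then added at 10 µM and intrinsic cytotoxicity was measured by MTT colorimetric assay. Mean ±SD of three independent experiments performed in triplicate.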

[4] = Intrinsic cytotoxicity against wild type mouse NIH/3T3 cells at 10 uM after 72 hrs by MTT assay; type: cell-based, NIH3T3; details: wild type NIH/3T3 cells, read-out: INH; in short: as §2
[5] = target: T2, ATP-dependent translocase ABCB1 (Homo sapiens, UniProt P08183); experiment: Inhibition of human MDR1 overexpressed in mouse NIH/3T3 cells assessed as daunorubicin accumulation at 10 uM by spectrofluorimetry; type: cell-based; details: nih3t3, 10 µM
In short: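 NIH-3T3 cells transfected with human MDR1-G185 were incubated 2 h at 37 °C with 10 µM daunorubicin, with or without 10 µM compound, in DMEM plus 10% HIFBS. Cells were washed twice, lysed in SDS/Tris buffer pH 7.4 overnight at 4 °C, and read by plate fluorometry. Uptake is expressed relative to wild-type NIH-3T3 accumulation (100%). Three independent experiments, ±SD.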

[6] = target: T2, ATP-dependent translocase ABCB1; experiment: Inhibition of human MDR1 overexpressed in mouse NIH/3T3 cells assessed as daunorubicin accumulation by flow cytometry; type: cell-based, NIH3T3
In short: (§3)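 MDR1 and wild-type NIH-3T3 cells were incubated 0.5 h at 37 °C in DMEM plus 10% HIFBS with 2 µM daunorubicin and varying compound concentrations. Cells were washed, trypsinized, taken up in cold PBS, gated to exclude debris, and FL2 fluorescence was measured. Signals were converted to % Pgp inhibition normalized to wild type and fitted to y = Bmax·x/(Ki + x). Three experiments in triplicate.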

[7] = target: T2, ATP-dependent translocase ABCB1; experiment: Inhibition of human MDR1 overexpressed in mouse NIH/3T3 cells assessed as daunorubicin accumulation by flow cytometry relative to control; type: cell-based; details: nih3t3; in short: as §3
NIH3T3 [8] = experiment: Intrinsic cytotoxicity against mouse NIH/3T3 cells overexpressing MDR1 at 3 uM after 72 hrs by MTT assay; type: functional; details: NIH3T3, 72 h
[9] = Intrinsic cytotoxicity against wild type mouse NIH/3T3 cells at 3 uM after 72 hrs by MTT assay; details: wild type NIH/3T3 cells
Leishmania tropica [10] = experiment: Growth inhibition of Leishmania tropica promastigotes expressing MDR1 at 10 uM after 72 hrs by MTT assay in presence of daunorubicin relative to control; type: functional; details: for inhibition of growth at 10 µM: MDR1, 72 h, read-out: GI
In short: (§4)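 L. tropica promastigotes in log phase were resuspended at 6×10^6 cells/mL in modified RPMI 1640 with 20% heat-inactivated FBS and exposed to compound for 72 h at 28 °C. Viability was read by MTT. The resistant line overexpresses a Pgp-like transporter and is maintained in 150 µM daunorubicin.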

Leishmania tropica [11] = experiment: Growth inhibition of wild type Leishmania tropica promastigotes at 10 uM after 72 hrs by MTT assay relative to control; type: functional; details: read-out: GI; in short: as §4
NIH3T3 [12] = experiment: Intrinsic cytotoxicity against mouse NIH/3T3 cells overexpressing MDR1 after 72 hrs by MTT assay; type: functional, cell-based; details: NIH3T3, 72 h
[13] = Intrinsic cytotoxicity against wild type mouse NIH/3T3 cells after 72 hrs by MTT assay; type: cell-based; details: NIH3T3, 72 h
NIH3T3 [14] = experiment: Resistance index, ratio of IC50 for mouse NIH/3T3 cells expressing MDR1 to IC50 for wild type mouse NIH/3T3 cells
In short: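 Cells were plated at 3.5×10^3 per well and attached for 24 h. MDR1 and wild-type NIH-3T3 cells were exposed for 72 h at 37 °C to increasing daunorubicin, with or without 10, 3 or 1 µM modulator. Growth was read by MTT, and IC50 came from four-parameter logistic fits. RI is the IC50 in MDR1 cells divided by the IC50 in wild-type cells. Three independent experiments.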

T2 sequence (P08183 whole entry): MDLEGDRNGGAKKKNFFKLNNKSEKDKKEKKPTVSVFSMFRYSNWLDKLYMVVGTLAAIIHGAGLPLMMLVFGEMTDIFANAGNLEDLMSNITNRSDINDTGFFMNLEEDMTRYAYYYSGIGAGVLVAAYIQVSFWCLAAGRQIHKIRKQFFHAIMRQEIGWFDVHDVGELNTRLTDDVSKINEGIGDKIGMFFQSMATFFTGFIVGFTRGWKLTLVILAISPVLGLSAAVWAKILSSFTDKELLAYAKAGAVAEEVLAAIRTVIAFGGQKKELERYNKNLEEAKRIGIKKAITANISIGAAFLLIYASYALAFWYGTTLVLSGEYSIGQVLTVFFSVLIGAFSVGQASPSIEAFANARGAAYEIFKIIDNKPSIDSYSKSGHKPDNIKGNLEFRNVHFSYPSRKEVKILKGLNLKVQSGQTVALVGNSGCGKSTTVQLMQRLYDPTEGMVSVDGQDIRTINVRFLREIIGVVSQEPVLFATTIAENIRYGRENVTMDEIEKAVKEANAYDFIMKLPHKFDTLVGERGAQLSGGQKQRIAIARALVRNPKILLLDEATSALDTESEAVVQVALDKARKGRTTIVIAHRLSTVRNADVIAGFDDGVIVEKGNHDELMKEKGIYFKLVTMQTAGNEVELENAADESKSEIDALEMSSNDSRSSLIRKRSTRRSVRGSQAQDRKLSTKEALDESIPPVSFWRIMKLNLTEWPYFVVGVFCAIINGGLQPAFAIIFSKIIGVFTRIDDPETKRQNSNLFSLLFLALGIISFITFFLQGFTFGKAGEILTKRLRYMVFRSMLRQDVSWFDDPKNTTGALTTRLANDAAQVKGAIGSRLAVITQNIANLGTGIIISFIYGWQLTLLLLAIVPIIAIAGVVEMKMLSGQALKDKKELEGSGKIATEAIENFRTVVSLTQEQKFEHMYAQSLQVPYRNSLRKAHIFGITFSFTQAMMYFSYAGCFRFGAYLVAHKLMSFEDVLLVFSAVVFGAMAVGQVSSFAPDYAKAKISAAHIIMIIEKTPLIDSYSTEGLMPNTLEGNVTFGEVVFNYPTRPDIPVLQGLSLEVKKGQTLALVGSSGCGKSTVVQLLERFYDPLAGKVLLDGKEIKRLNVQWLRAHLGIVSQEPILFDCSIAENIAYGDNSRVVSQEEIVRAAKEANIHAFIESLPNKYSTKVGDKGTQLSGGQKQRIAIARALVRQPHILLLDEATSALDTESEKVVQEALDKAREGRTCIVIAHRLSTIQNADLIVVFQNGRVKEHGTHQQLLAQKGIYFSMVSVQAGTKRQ
Chain of Multidrug resistance-associated protein 1 (P33527 whole entry): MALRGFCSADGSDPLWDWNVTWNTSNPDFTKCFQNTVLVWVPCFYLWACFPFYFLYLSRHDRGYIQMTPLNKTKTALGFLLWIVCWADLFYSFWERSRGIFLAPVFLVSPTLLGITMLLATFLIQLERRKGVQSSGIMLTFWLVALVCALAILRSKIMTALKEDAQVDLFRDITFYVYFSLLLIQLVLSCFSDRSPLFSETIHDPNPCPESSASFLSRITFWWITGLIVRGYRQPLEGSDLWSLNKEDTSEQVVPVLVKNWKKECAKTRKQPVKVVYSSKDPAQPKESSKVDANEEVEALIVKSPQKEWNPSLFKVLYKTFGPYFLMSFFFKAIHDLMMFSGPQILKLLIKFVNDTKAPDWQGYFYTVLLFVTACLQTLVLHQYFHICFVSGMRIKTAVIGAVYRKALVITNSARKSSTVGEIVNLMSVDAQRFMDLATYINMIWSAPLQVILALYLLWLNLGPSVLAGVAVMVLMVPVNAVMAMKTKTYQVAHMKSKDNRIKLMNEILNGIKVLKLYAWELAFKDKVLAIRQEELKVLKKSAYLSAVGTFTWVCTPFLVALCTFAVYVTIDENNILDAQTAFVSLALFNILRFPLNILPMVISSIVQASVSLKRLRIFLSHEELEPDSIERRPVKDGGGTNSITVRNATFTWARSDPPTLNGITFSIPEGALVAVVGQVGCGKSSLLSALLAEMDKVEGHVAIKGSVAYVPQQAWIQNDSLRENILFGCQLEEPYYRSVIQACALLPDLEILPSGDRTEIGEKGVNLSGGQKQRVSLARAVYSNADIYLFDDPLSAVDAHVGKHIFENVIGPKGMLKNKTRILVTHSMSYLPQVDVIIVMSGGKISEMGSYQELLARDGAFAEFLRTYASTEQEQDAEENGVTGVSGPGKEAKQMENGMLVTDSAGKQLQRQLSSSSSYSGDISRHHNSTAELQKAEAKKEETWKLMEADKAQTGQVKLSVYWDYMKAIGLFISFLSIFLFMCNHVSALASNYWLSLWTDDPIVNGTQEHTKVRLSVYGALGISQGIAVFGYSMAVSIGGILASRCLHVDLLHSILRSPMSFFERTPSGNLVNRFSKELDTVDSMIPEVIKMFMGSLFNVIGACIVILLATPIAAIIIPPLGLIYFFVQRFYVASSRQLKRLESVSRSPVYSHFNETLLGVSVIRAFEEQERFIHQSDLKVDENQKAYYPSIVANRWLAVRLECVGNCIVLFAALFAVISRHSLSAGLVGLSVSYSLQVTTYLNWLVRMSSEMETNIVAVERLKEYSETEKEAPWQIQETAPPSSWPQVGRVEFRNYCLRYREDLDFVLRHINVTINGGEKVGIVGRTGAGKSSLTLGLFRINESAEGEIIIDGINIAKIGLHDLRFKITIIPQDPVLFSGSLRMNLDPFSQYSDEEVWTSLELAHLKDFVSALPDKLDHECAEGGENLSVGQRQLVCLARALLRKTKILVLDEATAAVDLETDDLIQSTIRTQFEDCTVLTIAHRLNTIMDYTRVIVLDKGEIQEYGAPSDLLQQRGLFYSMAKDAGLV

Question: For `C[C@@H]1CC[C@@H]2[C@@H](C1)C1=C(OC2(C)C)C(=O)C2=C(OC(C)(C)[C@@H]3CC[C@@H](C)C[C@@H]23)C1=O`, which Activity [1] is on record?
Answer: Not Active

Question: What about the Activity [2] of the same compound?
Answer: Not Active

Question: And the inhibition at 10 µM (NIH3T3 [3])?
Answer: 18.1%

Question: What about the cytotoxicity at 72 h, 10 µM [4] of the same compound?
Answer: 0%

Question: What about the Activity [5] of the same compound?
Answer: Active

Question: What about the Ki [6] of the same compound?
Answer: 0.77 µM

Question: What about the “inhibition (INH)” value [7] of the same compound?
Answer: 72%

Question: Which inhibition at 10 µM (NIH3T3 [3]) does the source give for `O[C@@H](COc1cccc2ncccc12)CN1CCN([C@@H]2c3ccccc3[C@@H]3[C@H](c4ccccc42)C3(F)F)CC1` [ZOSUQUIDAR] here?
Answer: 3.1%

Question: What about the inhibition at 3 µM (NIH3T3 [8]) of the same compound?
Answer: 3.1%

Question: What about the cytotoxicity at 72 h, 10 µM [4] of the same compound?
Answer: 2.4%

Question: And the cytotoxicity at 72 h, 3 µM [9]?
Answer: 2.4%

Question: Which Activity (Leishmania tropica [10]) does the source give for `CC1(C)OC2=C(C(=O)C(=O)C3=C2OC(C)(C)[C@H]2COc4c(Br)cc(Br)cc4[C@@H]32)[C@@H]2c3cc(Br)cc(Br)c3OC[C@@H]21` here?
Answer: inactive

Question: For `CC1(C)OC2=C(C(=O)C(=O)C3=C2OC(C)(C)[C@H]2COc4ccc(Br)cc4[C@@H]32)[C@H]2c3cc(Br)ccc3OC[C@H]21`, which Activity (Leishmania tropica [10]) is on record?
Answer: inactive

Question: Which inhibition of growth at 10 µM (Leishmania tropica [10]) does the source give for `C[C@H]1CC[C@@H]2[C@@H]1C1=C(OC2(C)C)C2=C(C(=O)C1=O)[C@H]1[C@@H](CC[C@@H]1C)C(C)(C)O2` here?
Answer: > 75%

Question: Which Activity [1] does the source give for `COc1ccc2c(c1)OC[C@H]1[C@@H]2C2=C(OC1(C)C)C1=C(C(=O)C2=O)[C@H]2c3ccc(OC)cc3OC[C@H]2C(C)(C)O1` here?
Answer: Not Active

Question: And the Activity [2]?
Answer: Not Active

Question: And the inhibition at 10 µM (NIH3T3 [3])?
Answer: 3.5%

Question: And the cytotoxicity at 72 h, 10 µM [4]?
Answer: 9.7%

Question: And the Activity (Leishmania tropica [10])?
Answer: inactive

Question: And the Activity [5]?
Answer: Active

Question: What about the Ki [6] of the same compound?
Answer: 0.42 µM

Question: What about the “inhibition (INH)” value [7] of the same compound?
Answer: 105.8%

Question: Which inhibition of growth at 10 µM (Leishmania tropica [11]) does the source give for `CC1(C)OC2=C(C(=O)C(=O)C3=C2OC(C)(C)[C@H]2COc4ccc(Br)cc4[C@@H]32)[C@@H]2c3cc(Br)ccc3OC[C@@H]21` here?
Answer: 75%

Question: And the inhibition of growth at 10 µM (Leishmania tropica [10])?
Answer: > 75%

Question: Which inhibition of growth at 10 µM (Leishmania tropica [10]) does the source give for `C[C@@H]1CC[C@H]2[C@H](C1)C1=C(OC2(C)C)C2=C(C(=O)C1=O)[C@H]1C[C@@H](C)CC[C@@H]1C(C)(C)O2` here?
Answer: > 75%

Question: With `COc1ccc(CCN(C)CCCC(C#N)(c2ccc(OC)c(OC)c2)C(C)C)cc1OC` (stereo not drawn) as the compound, how does the inhibition at 10 µM (NIH3T3 [3]) read?
Answer: 11.2%

Question: With `CC1(C)OC2=C(C(=O)C3=C(C2=O)[C@H]2c4cc(Br)ccc4OC[C@H]2C(C)(C)O3)[C@H]2c3cc(Br)ccc3OC[C@H]21` as the compound, how does the Activity (Leishmania tropica [10]) read?
Answer: inactive

Question: Which inhibition of growth at 10 µM (Leishmania tropica [10]) does the source give for `CC1(C)OC2=C(C(=O)C(=O)C3=C2OC(C)(C)[C@H]2COc4ccc5ccccc5c4[C@@H]32)[C@@H]2c3c(ccc4ccccc34)OC[C@@H]21` here?
Answer: 100%

Question: With `CC1(C)OC2=C(C(=O)C(=O)C3=C2OC(C)(C)[C@H]2COc4c(Br)cc(Br)cc4[C@@H]32)[C@H]2c3cc(Br)cc(Br)c3OC[C@H]21` as the compound, how does the Activity (Leishmania tropica [10]) read?
Answer: inactive

Question: For `COc1ccc2c(c1)OC[C@H]1[C@@H]2C2=C(OC1(C)C)C1=C(C(=O)C2=O)[C@@H]2c3ccc(OC)cc3OC[C@@H]2C(C)(C)O1`, which Activity [1] is on record?
Answer: Not Active

Question: What about the Activity [2] of the same compound?
Answer: Not Active

Question: What about the inhibition at 10 µM (NIH3T3 [3]) of the same compound?
Answer: 10.8%

Question: What about the cytotoxicity at 72 h, 10 µM [4] of the same compound?
Answer: 24.7%

Question: And the inhibition of growth at 10 µM (Leishmania tropica [10])?
Answer: > 75%

Question: And the Activity [5]?
Answer: Active

Question: What about the Ki [6] of the same compound?
Answer: 1.04 µM

Question: What about the “inhibition (INH)” value [7] of the same compound?
Answer: 112.5%

Question: Which IC50 (NIH3T3 [12]) does the source give for `COc1cccc2c1C(=O)c1c(O)c3c(c(O)c1C2=O)C[C@@](O)(C(C)=O)C[C@@H]3O[C@H]1C[C@H](N)[C@H](O)[C@H](C)O1` [DAUNORUBICIN] here?
Answer: 1.01 µM

Question: What about the IC50 [13] of the same compound?
Answer: 0.044 µM

Question: What about the “Ratio IC50” value (NIH3T3 [14]) of the same compound?
Answer: 23

Question: Which Activity [1] does the source give for `COc1ccc2c(c1)OC[C@@H]1[C@H]2C2=C(OC1(C)C)C(=O)C1=C(OC(C)(C)[C@@H]3COc4cc(OC)ccc4[C@H]13)C2=O` here?
Answer: Not Active

Question: And the Activity [2]?
Answer: Not Active

Question: And the inhibition at 10 µM (NIH3T3 [3])?
Answer: 0%

Question: And the cytotoxicity at 72 h, 10 µM [4]?
Answer: 6.5%

Question: And the Activity (Leishmania tropica [10])?
Answer: inactive

Question: What about the Activity [5] of the same compound?
Answer: Active

Question: What about the Ki [6] of the same compound?
Answer: 0.51 µM

Question: And the “inhibition (INH)” value [7]?
Answer: 104.3%
